Results as given in article PMC8154199 (JACS Au, 2021).

Assays:
P. falciparum strain Dd2 = experiment: Growth inhibition assay with highly synchronized P. falciparum, SYBR green; type: cell-based; conditions: Plasmodium falciparum, DD2, 72 h, read-out: IC50 P. falciparum Dd2
[1] = CID-ESI-MS stability of heme-drug complexes; type: binding; conditions: 4-heme m/z 960.2; AQ-heme m/z 971.3; CQ-heme m/z 935.4
Procedure, shortened: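 Hematin was made fresh from hemin in 50% ammonia. Test compound stock was in ACN or water. Hematin and compound were mixed equimolar at 100 μM in CH3CN/H2O (50:50), then diluted to 50 μM in ACN/H2O/HCOOH (50:50:1). Samples were infused at 5 μL·min–1 into an orthogonal ESI-TOF. CID used capillary exit (cone) voltage 120–400 V in 20 V steps, and adduct stability responses were plotted against voltage.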

human fibroblasts hMRC-5 = experiment: Toxicity against human fibroblasts hMRC-5; type: cell-based; conditions: Fibroblast, read-out: IC50 hMRC-5
[2] = Probe solubility in aqueous ACN by absorbance kinetics; type: physicochemical; conditions: aqueous ACN solutions (Figure S16)
Procedure, shortened: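 Solubility was assessed in 2% ACN by spectrophotometric absorbance kinetics over decreasing test compound concentrations, starting at 20 μM.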

Row | Structure (SMILES) | IC50 (P. falciparum strain Dd2) [nM] | residual complex at high fragmentor voltage (ion abundance) [1] | IC50 (human fibroblasts hMRC-5) [nM] | solubility sequence, from the less to the most soluble [2]
1 | CCN(CC)CCCC(C)Nc1ccnc2cc(Cl)ccc12 (centres unmarked) [chloroquine, reference compound] | 189 | did not show a residual covalent adduct |  | 
2 | CN(C)c1ccc2nc3ccc(=[N+](C)C)cc-3sc2c1 [methylene blue, reference compound] | 7 |  |  | 
3 | C#Cc1ccc(C(=O)C2=C(C)C(=O)c3ccccc3C2=O)cc1 [probe 7] | 1810 ± 302 |  | 20500 | probe 10 < probe 8 ≈ probe 7 < probe 9
4 | C#Cc1ccc(CC2=C(C)C(=O)c3ccccc3C2=O)cc1 [probe 11, 2-(4-ethynylbenzyl)-3-methylnaphthalene-1,4-dione] | 49 ± 15 |  | > 64000 | 
